Experimental data published in ChEMBL document CHEMBL1157725 (Bioorg Med Chem, 2010).
The source made the active and inactive calls. No cut-off for these calls is given here.

Legend:
MCF7 = assay: Antiproliferative activity against human MCF7 cells after 24 hrs by SRB assay; type: functional, cell-based; conditions: MCF7, 24 h
Procedure, shortened: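 MCF-7 cells are grown for 24 h with or without drug, then for a further 48 h. Total cell protein is measured by sulforhodamine B staining, and the IC₅₀ is derived from it.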

[1] = Inhibition of tubulin polymerization by turbidimetry
Procedure, shortened: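 Tubulin at 10 µM (1.0 mg/mL). Polymerization followed turbidimetrically at 350 nm in temperature-controlled spectrophotometers.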

[2] = Displacement of [3H]colchicine from tubulin at 50 uM by turbidimetry; conditions: in the assay text read “by DEAE-cellulose filter method” for “by turbidimetry”
Procedure, shortened: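 Binding of [³H]colchicine to tubulin (1.0 µM, 0.1 mg/mL) is measured by the DEAE-cellulose filter method. The radioligand is at 5.0 µM and test agents at 5 or 50 µM. Each is run in triplicate.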

[3] = Inhibition of tubulin in rat A10 cells assessed as induction of cellular microtubule disassembly after 18 hrs by indirect immunofluorescence technique; type: cell-based; conditions: A10, 18 h
Procedure, shortened: (§1)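 A-10 cells plated on glass coverslips and treated with compound at varying concentrations for 18 h. After fixation, microtubules immunostained with a β-tubulin antibody (indirect immunofluorescence) and nuclei stained with DAPI. Read by fluorescence microscopy. Percentage of cellular microtubule loss estimated visually across the concentration range.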

A10 = assay: Inhibition of tubulin in rat A10 cells assessed as thinning of microtubule network at 20 uM after 18 hrs by fluorescence microscopy; type: cell-based; procedure, shortened: as §1
CCRF-CEM = assay: Growth inhibition of human CCRF-CEM cells after 48 hrs by SRB assay; type: functional
K562 = assay: Growth inhibition of human K562 cells after 48 hrs by SRB assay; type: functional; conditions: K562, 48 h
MOLT-4 = assay: Growth inhibition of human MOLT4 cells after 48 hrs by SRB assay; type: functional; conditions: MOLT-4, 48 h
[4] = Growth inhibition of human […] cells after 48 hrs by SRB assay; type: functional
SR = assay: Growth inhibition of human SR cells after 48 hrs by SRB assay; type: functional
Procedure, shortened: (§2)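 NCI human tumor cell line panel. Cells exposed for 48 h to five concentrations in a 10-fold serial dilution. Growth inhibition read as total cell protein by sulforhodamine B staining. GI50 calculated from log dose–response curves.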

A549 = assay: Growth inhibition of human A549 cells after 48 hrs by SRB assay; type: functional; conditions: A549, 48 h
EKVX = assay: Growth inhibition of human EKVX cells after 48 hrs by SRB assay; type: functional
HOP-62 = assay: Growth inhibition of human HOP62 cells after 48 hrs by SRB assay; type: functional; conditions: HOP-62, 48 h
HOP-92 = assay: Growth inhibition of human HOP92 cells after 48 hrs by SRB assay; type: functional; conditions: HOP-92, 48 h
NCI-H226 = assay: Growth inhibition of human NCI-H226 cells after 48 hrs by SRB assay; type: functional; conditions: NCI-H226, 48 h
NCI-H23 = assay: Growth inhibition of human NCI-H23 cells after 48 hrs by SRB assay; type: functional; conditions: NCI-H23, 48 h
NCI-H322M = assay: Growth inhibition of human NCI-H322M cells after 48 hrs by SRB assay; type: functional
NCI-H460 = assay: Growth inhibition of human NCI-H460 cells after 48 hrs by SRB assay; type: functional; conditions: NCI-H460, 48 h
NCI-H522 = assay: Growth inhibition of human NCI-H522 cells after 48 hrs by SRB assay; type: functional; conditions: NCI-H522, 48 h
COLO 205 = assay: Growth inhibition of human COLO205 cells after 48 hrs by SRB assay; type: functional; conditions: COLO 205, 48 h
HCC 2998 = assay: Growth inhibition of human HCC2998 cells after 48 hrs by SRB assay; type: functional; conditions: HCC 2998, 48 h
HCT-116 = assay: Growth inhibition of human HCT116 cells after 48 hrs by SRB assay; type: functional; conditions: HCT-116, 48 h
HCT-15 = assay: Growth inhibition of human HCT15 cells after 48 hrs by SRB assay; type: functional; conditions: HCT-15, 48 h
KM12 = assay: Growth inhibition of human KM12 cells after 48 hrs by SRB assay; type: functional; conditions: KM12, 48 h
SW-620 = assay: Growth inhibition of human SW620 cells after 48 hrs by SRB assay; type: functional; conditions: SW-620, 48 h; procedure, shortened: as §2
SF-268 = assay: Growth inhibition of human SF268 cells after 48 hrs by SRB assay; type: functional; conditions: SF-268, 48 h
Procedure, shortened: (§3)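 This is the NCI cell-line panel. Cells are exposed for 48 h to five concentrations in 10-fold serial dilution. Growth is read by the SRB protein assay, and GI₅₀ is calculated from log dose–response curves.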

SF-295 = assay: Growth inhibition of human SF295 cells after 48 hrs by SRB assay; type: functional; conditions: SF-295, 48 h; procedure, shortened: as §3
SF-539 = assay: Growth inhibition of human SF539 cells after 48 hrs by SRB assay; type: functional; conditions: SF-539, 48 h; procedure, shortened: as §2
SNB-19 = assay: Growth inhibition of human SNB19 cells after 48 hrs by SRB assay; type: functional; conditions: SNB-19, 48 h; procedure, shortened: as §2
U-251 = assay: Growth inhibition of human U251 cells after 48 hrs by SRB assay; type: functional; conditions: U-251, 48 h; procedure, shortened: as §2
LOX IMVI = assay: Growth inhibition of human LOXIMVI cells after 48 hrs by SRB assay; type: functional; procedure, shortened: as §3
Malme-3M = assay: Growth inhibition of human MALME-3M cells after 48 hrs by SRB assay; type: functional; procedure, shortened: as §3
M14 = assay: Growth inhibition of human M14 cells after 48 hrs by SRB assay; type: functional; conditions: M14, 48 h; procedure, shortened: as §3

For `COc1ccc(/C=C/C(=O)c2cc(OC)c(OC)c(OC)c2)cc1B(O)O`, the IC50 (MCF7) was 900 nM, the IC50 [1] was 31000 nM and the inhibition [2] was 56%. The EC50 [3] was 16500 nM, the Activity (A10) was “Active” and the GI50 (CCRF-CEM) was 2390 nM. The GI50 (K562) was 3460 nM, the GI50 (MOLT-4) was 3600 nM and the GI50 [4] was 1120 nM. For the same compound, the GI50 (SR) was 2180 nM, the GI50 (A549) was 450 nM and the GI50 (EKVX) was 1310 nM. The GI50 (HOP-62) was 98 nM, the GI50 (HOP-92) was 380 nM and the GI50 (NCI-H226) was 4140 nM. The GI50 (NCI-H23) was 140 nM, the GI50 (NCI-H322M) was 8440 nM and the GI50 (NCI-H460) was 28 nM. For the same compound, the GI50 (NCI-H522) was 200 nM, the GI50 (COLO 205) was 2200 nM and the GI50 (HCC 2998) was 410 nM. It also gave a GI50 (HCT-116) of 370 nM, a GI50 (HCT-15) of under 10 nM and a GI50 (KM12) of 15400 nM. For the same compound, the GI50 (SW-620) was 37 nM, the GI50 (SF-268) was 800 nM and the GI50 (SF-295) was 2730 nM. For the same compound, the GI50 (SF-539) was 35 nM, the GI50 (SNB-19) was under 10 nM and the GI50 (U-251) was 25 nM. For the same compound, the GI50 (LOX IMVI) was 60 nM, the GI50 (Malme-3M) was 5490 nM and the GI50 (M14) was 1190 nM.
